Measurements taken from ChEMBL document CHEMBL1123258 (J Med Chem, 1986).
Values after ≈ are worked out from the molar mass of the structure shown. Values joined by “and” are separate entries in the source; they are usually repeats but may differ in a detail not shown here. Identical values can stand only once.

Legend:
[1] = Compound was evaluated for the percentage of hydrolysis product formed at pH of 2; format: ADME; conditions: pH 2
Outline: (§1)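 Stock solutions at 0.6 mg/mL in CH3CN (or CH3OH) were diluted 1:1 with phosphate buffer (pH 7), citrate buffer (pH 4) or 0.1 N HCl-KCl (pH 2). They were held at 23 °C for 22 h, then analysed by reverse-phase HPLC in 0.1 M NaH2PO4-CH3CN (75:25) with 254 nm absorbance. Each value is the amount detected at that time divided by the total detected at start.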

[2] = Compound was evaluated for the percentage of hydrolysis product formed at pH of 4; format: ADME; conditions: pH 4; outline: as §1
[3] = Compound was evaluated for the overall absorbance loss at pH of 2; format: ADME; conditions: pH 2; outline: as §1
[4] = Compound was evaluated for the overall absorbance loss at pH of 4; format: ADME; conditions: pH 4; outline: as §1
[5] = Compound was evaluated for the overall absorbance loss at pH of 7; format: ADME; conditions: pH 7; outline: as §1
[6] = Compound was evaluated for its stability after 22 hr in solution at pH of 2; format: physicochemical; conditions: pH 2, read-out: Recovery; outline: as §1
[7] = Compound was evaluated for its stability after 22 hr in solution at pH of 4; format: physicochemical; conditions: pH 4, read-out: Recovery; outline: as §1
[8] = Compound was evaluated for its stability after 22 hr in solution at pH of 7; format: physicochemical; conditions: pH 7, read-out: Recovery; outline: as §1
[9] = Compound was evaluated for the percentage of hydrolysis product formed at pH of 7; format: ADME; conditions: pH 7; outline: as §1
[10] = Compound was evaluated for the percentage of hydrolysis of compound 2 formed at pH of 2; format: ADME; conditions: pH 2; outline: as §1
[11] = Compound was evaluated for the percentage of hydrolysis of compound 2 formed at pH of 4; format: ADME; conditions: pH 4; outline: as §1
[12] = Compound was evaluated for the percentage of hydrolysis of compound 2 formed at pH of 7; format: ADME; conditions: pH 7; outline: as §1
[13] = Compound was evaluated for the percentage of hydrolysis product (aglycon) formed at pH of 2; format: ADME; conditions: pH 2; outline: as §1
[14] = Compound was evaluated for the percentage of hydrolysis product (aglycon) formed at pH of 4; format: ADME; conditions: pH 4; outline: as §1
[15] = Compound was evaluated for the percentage of hydrolysis product (aglycon) formed at pH of 7; format: ADME; conditions: pH 7; outline: as §1
[16] = Compound was evaluated for the change in Tm of isolated helical DNA in solution; format: ADME
Outline: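 Thermal denaturation of calf thymus DNA, 5.2 × 10⁻⁵ M (P), with drug at 5.2 × 10⁻⁶ M, in 0.01 M phosphate buffer pH 7 with EDTA and 5% Me₂SO. ΔTm = Tm of DNA–drug complex minus Tm of DNA alone.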

L1210 [17] = assay: Compound was evaluated for the inhibition of DNA synthesis in leukemia L1210 cells; format: functional; conditions: Mus musculus, read-out: ED50 (the source's name)
Outline: (§2)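 Actively growing L1210 cells exposed to drug for 3 h; drug dissolved first in Me₂SO, final 1% Me₂SO. Read-out is incorporation of [³H]thymidine into DNA or [³H]uridine into RNA. ED50 is the concentration giving 50% inhibition.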

L1210 [18] = assay: Compound was evaluated for the inhibition of RNA synthesis in leukemia L1210 cells; format: functional; conditions: Mus musculus, read-out: ED50 (the source's name); outline: as §2
Mus musculus = species: Mus musculus; assay: Compound was evaluated for the antitumor efficacy at optimal dose against P388 in mice; format: functional
Outline: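 Mice given 10⁶ P388 leukemia cells ip on day 0, then dosed ip on day 1 at the optimal dose. Efficacy expressed as % T/C, the mean survival time of treated over control mice; ≥120% counts as active.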

P388/S = assay: Compound was evaluated for the growth inhibition of P388/S cells.; format: functional, cell-based; conditions: Mus musculus
Outline: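 P388/S is the sensitive line routinely used in screening. Cells were exposed to drug for 48 h before IC50 was determined.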

[19] = Partition coefficient in octanol-phosphate buffer at pH 7.4; format: physicochemical
Outline: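 Drug partitioned between octanol and phosphate buffer pH 7.4. Concentrations in each phase measured by UV absorbance; log P is the log of organic-phase over aqueous-phase concentration.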

HeLa [20] = assay: (§3) Compound was evaluated for the inhibition of colony formation in HeLa cells; format: functional; conditions: Homo sapiens, read-out: ID50 (the source's name)
Outline: (§4)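 Exponentially growing HeLa cells exposed to drug for 24 h, then plated at 50 cells/mL in drug-free medium. Colonies grown 7–10 days at 37 °C in humidified 95:5 air/CO₂, then scored. ID50 is the concentration giving 50% inhibition of colony growth.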

P388/ADR = assay: Compound was evaluated for the growth inhibition of P388/ADR cells.; format: functional, cell-based; conditions: Mus musculus
Outline: (§5)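 Growth of P388/S cells, the routine screening line, and of the P388/ADR resistant subline measured after 48-h drug exposure. IC50 is the concentration giving 50% growth inhibition.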

P388 = assay: Compound was evaluated for the growth inhibition of P388/S, cells.; format: functional, cell-based; conditions: Mus musculus; outline: as §5
[21] = Resistance index was measured as ratio of IC50 of P388/ADR to that of P388/S
HeLa [22] = assay: as §3; format: functional, Mus musculus; conditions: Homo sapiens, read-out: ID50 (the source's name); outline: as §4

Structure (SMILES) | Absorbance [3] [%] | Absorbance [4] [%] | Absorbance [5] [%] | remaining at 22 h [6] [%] | Change in Tm [16] | EC50 (L1210 [17]) [nM] | EC50 (L1210 [18]) [nM] | T/C (Mus musculus) | IC50 (P388) [nM] | also measured
COc1cccc2c1C(=O)c1c(O)c3c(c(O)c1C2=O)C[C@@](O)(C(=O)CO)C[C@@H]3OC1CC(N2CCOCC2)C(O)C(C)O1 (stereo partly specified) | 4 | 12 | 4 | 96 | – | – | – | – | – | Hydrolysis [1]: < 1%; Hydrolysis [2]: < 1%; remaining at 22 h [7]: 88%; remaining at 22 h [8]: 90%; Hydrolysis [9]: < 1%
COc1cccc2c1C(=O)c1c(O)c3c(c(O)c1C2=O)C[C@@](O)(C(=O)CO)C[C@@H]3OC1CC(N2CCOCC2C#N)C(O)C(C)O1 (stereo partly specified) | 67 | 37 | 17 | 10 | 8.7 | 3 | 0.53 | 262% and 233% | – | Hydrolysis [10]: 7%; Hydrolysis [11]: 8%; Hydrolysis [12]: 0.8%; Hydrolysis [13]: 8%; Hydrolysis [14]: 0.1%; Hydrolysis [15]: 0.3%; IC50 (P388/S): 0.16 nM
COc1cccc2c1C(=O)c1c(O)c3c(c(O)c1C2=O)C[C@@](O)(C(=O)CO)C[C@@H]3OC1CC(NCCO)C(O)C(C)O1 (stereo partly specified) | – | – | – | – | 10.7 | 5200 | 810 | 157% and 205% | 230 | logD [19]: 0.19; IC50 (HeLa [20]): 0.031 µg/mL (≈ 0.0528 µM); IC50 (P388/ADR): 3900 nM; Ratio [21]: 17
COc1cccc2c1C(=O)c1c(O)c3c(c(O)c1C2=O)C[C@@](O)(C(=O)CO)C[C@@H]3OC1CC2C(OC(CO)N2CCO)C(C)O1 (stereo partly specified) | – | – | – | – | – | 650 | 120 | – | – | –
COc1cccc2c1C(=O)c1c(O)c3c(c(O)c1C2=O)C[C@@](O)(C(=O)CO)C[C@@H]3O[C@H]1C[C@H](N)[C@H](O)[C@H](C)O1 [DOXORUBICIN] | – | – | – | – | 12.8 | 1600 | 580 | 182% and 273% | 68 | IC50 (HeLa [22]): 0.019 µg/mL (≈ 0.035 µM)
